Published values collected from several papers.
Compare with care: the assays were run in different laboratories. Converted amounts (≈) assume the structure as drawn.
Organism: Staphylococcus aureus

SMILES | test | test system | conditions | measurement | value
O=C(Cc1ccccc1)Sc1cccccc1=O | microbial growth, broth dilution | ATCC29213 |  | MIC80 | > 100 µM
CN[C@H](CC(C)C)C(=O)N[C@H]1C(=O)N[C@@H](CC(N)=O)C(=O)N[C@H]2C(=O)N[C@H]3C(=O)N[C@H](C(=O)N[C@H](C(=O)O)c4cc(O)cc(O)c4-c4cc3ccc4O)[C@H](O)c3ccc(c(Cl)c3)Oc3cc2cc(c3O[C@@H]2O[C@H](CO)[C@@H](O)[C@H](O)[C@H]2O[C@H]2C[C@](C)(N)[C@H](O)[C@H](C)O2)Oc2ccc(cc2Cl)[C@H]1O | microbial growth, disc diffusion | ATCC29213 | 62.5 µg/disc, 24 h | inhibition zone | 18 mm
O=C(Sc1cccccc1=O)c1cccc(C(F)(F)F)c1 | microbial growth, broth dilution | ATCC29213 |  | MIC80 | > 100 µM
CC1(C)S[C@@H]2[C@H](NC(=O)[C@H](N)c3ccccc3)C(=O)N2[C@H]1C(=O)O | microbial growth, agar dilution | ATCC29213 | 26.93 µM | inhibition | 100%
CC(C)c1nn(-c2nc3ccc(Cl)cc3s2)c2c1C(=O)c1ccccc1-2 | microbial growth, well diffusion | NCIM5021 | 1000 µg/mL | inhibition zone | 12 mm
O=C(N/N=C/c1ccc([N+](=O)[O-])o1)c1ccc(O)cc1 | microbial growth | ATCC700699 |  | MIC90 | 15.6 µg/mL (≈ 56.8 µM)
C[C@@H]1CCN(C(=O)CC#N)C[C@@H]1N(C)c1ncnc2[nH]ccc12 | microbial growth | NCTC8325 |  | MIC | > 30 µM
O=C(Sc1cccccc1=O)c1ccccc1C(F)(F)F | microbial growth, broth dilution | ATCC29213 |  | MIC80 | 100 µM (≈ 31 µg/mL)
CC(C)Cc1nn(-c2nc3ccc(Cl)cc3s2)c2c1C(=O)c1ccccc1-2 | microbial growth, well diffusion | NCIM5021 | 500 µg/mL | inhibition zone | 11 mm
Cc1ccc2nc(-c3ccncc3)[nH]c2c1 | microbial growth, broth dilution | ATCC29213 MSSA |  | MIC | 64 µg/mL
COC(=O)/C(=C1/OC(=O)C(c2ccccc2)=C1O)c1ccccc1 | microbial growth | ATCC6538 |  | IC50 | 32 µM
COc1ccc2nc(-n3nc(C)c4c3-c3ccccc3C4=O)sc2c1 | microbial growth, well diffusion | NCIM5021 | 250 µg/mL | inhibition zone | 12 mm
CC1(c2ccccc2O)Nn2c(nc(-c3ccc(Cl)cc3)c(C#N)c2=O)N1C(Cc1c[nH]c2ccccc12)C(=O)O (centres unmarked) | microbial growth | ATCC25923 | 15 µg/mL, 24 h | inhibition zone | 35 mm
O=C(Sc1cccccc1=O)c1ccc(C(F)(F)F)cc1 | microbial growth, broth dilution | ATCC29213 |  | MIC80 | > 100 µM
CC(C)c1nn(-c2nc3ccc(Br)cc3s2)c2c1C(=O)c1ccccc1-2 | microbial growth, well diffusion | NCIM5021 | 1000 µg/mL | inhibition zone | 12 mm
CNC(=O)c1cc(Oc2ccc(NC(=O)NC34CC5CC(CC(C5)C3)C4)cc2)ccn1 | microbial growth | NCTC8325 |  | MIC | > 100 µM
[H]/N=C(/N)N[C@H]1[C@H](O)[C@@H](O)[C@H](O[C@@H]2O[C@@H](C)[C@](O)(C=O)[C@H]2O[C@@H]2O[C@@H](CO)[C@H](O)[C@@H](O)[C@@H]2NC)[C@@H](N/C(N)=N\[H])[C@@H]1O | microbial growth, well diffusion | NCIM5021 | 250 µg/mL | inhibition zone | 22 mm
CN1CCC(CNc2ccc3ncc(-c4cccc(OC(F)(F)F)c4)n3n2)CC1 | microbial growth | NCTC8325 |  | MIC | > 30 µM
CCOc1ccc(-c2nc3ccc(C)cc3[nH]2)cc1 | microbial growth, broth dilution | ATCC29213 MSSA |  | MIC | 128 µg/mL

SMILES | test | test system | conditions | measurement | value
CC(=O)NC[C@H]1CN(c2ccc(N3CCOCC3)c(F)c2)C(=O)O1 | microbial killing, broth dilution | NRS107 |  | MBC | 16 µM
O=C(O)CN1C(=O)/C(=C/c2c3ccccc3c(-c3ccc(N(c4ccccc4)c4ccccc4)cc3)c3ccccc23)NC1=S | microbial killing, broth dilution | ATCC43300 |  | MBC | > 1000 µg/mL
Cc1cc2c(F)c(Oc3ncnn4cc(OC[C@@H](C)O)c(C)c34)ccc2[nH]1 | microbial growth | NCTC8325 |  | MIC | > 30 µM
Cc1nn(-c2nc3ccccc3s2)c2c1C(=O)c1ccccc1-2 | microbial growth, well diffusion | NCIM5021 | 125 µg/mL | inhibition zone | 9 mm
O=C1NC(=S)N/C1=C\c1c2ccccc2c(-c2ccc(N(c3ccccc3)c3ccccc3)cc2)c2ccccc12 | microbial killing, broth dilution | ATCC25923 |  | MBC | > 1000 µg/mL
C=CCCCCCCCCCCCC(O)CC(O)CO (centres unmarked) | microbial growth, broth dilution | ATCC29213 |  | IC50 | > 200 µg/mL
Cc1nc(Nc2ncc(C(=O)Nc3c(C)cccc3Cl)s2)cc(N2CCN(CCO)CC2)n1 | microbial growth | NCTC8325 |  | MIC | > 30 µM
COc1ccc2nc(-n3nc(C(C)C)c4c3-c3ccccc3C4=O)sc2c1 | microbial growth, well diffusion | NCIM5021 | 1000 µg/mL | inhibition zone | 11 mm
O=C(O)CN1C(=O)/C(=C/c2ccc(-c3ccc(N(c4ccccc4)c4ccccc4)cc3)cc2)SC1=S | microbial killing, broth dilution | ATCC43300 |  | MBC | 7.8 µg/mL
CCCCCCCCCCCCCC(O)CC(O)CO (centres unmarked) | microbial growth, broth dilution | ATCC33591 MRSA | drug-resistant strain | IC50 | 8.26 µg/mL
CCN(CCO)CCCOc1ccc2c(Nc3cc(CC(=O)Nc4cccc(F)c4)[nH]n3)ncnc2c1 | microbial growth | NCTC8325 |  | MIC | > 30 µM
O=C1NC(=S)S/C1=C\c1ccc(-c2ccc(N(c3ccccc3)c3ccccc3)cc2)c2ccccc12 | microbial killing, broth dilution | ATCC6538 |  | MBC | > 1000 µg/mL
C#CCCCCCCCCCCCC(O)CC(O)CO (centres unmarked) | microbial growth, broth dilution | ATCC29213 |  | IC50 | 3.26 µg/mL
O=C1NC(=S)S/C1=C\c1c2ccccc2c(-c2ccc(N(c3ccccc3)c3ccccc3)cc2)c2ccccc12 | microbial killing, broth dilution | ATCC6538 |  | MBC | > 1000 µg/mL
Cc1ccc2nc(-n3nc(C(C)C)c4c3-c3ccccc3C4=O)sc2c1 | microbial growth, well diffusion | NCIM5021 | 1000 µg/mL | inhibition zone | 14 mm
O=C(O)CN1C(=O)/C(=C/c2ccc(-c3ccc(N(c4ccccc4)c4ccccc4)cc3)c3ccccc23)SC1=S | microbial killing, broth dilution | ATCC25923 |  | MBC | > 1000 µg/mL
C#CCCCCC(=O)N1CCN(c2ccccc2)CC1 | microbial growth | NCTC8325 |  | MIC | > 100 µM
O=C1NC(=S)S/C1=C\c1ccc(-c2ccc(N(c3ccccc3)c3ccccc3)cc2)cc1 | microbial killing, broth dilution | ATCC25923 |  | MBC | 1000 µg/mL
Cc1cc(Nc2cc(CN3CCOCC3)c3nc(C)c(Cc4ccc(Cl)cc4F)n3n2)n[nH]1 | microbial growth | NCTC8325 |  | MIC | 30 µM
